This sample holds only a part of the variants without activity.
B1: tRNA (parent)
chain: GUUCCGUUGGCGUAAUGGUAACGCGUCUCCCUCCUAAGGAGAAGACUGCGGGUUCGAGUCCCGUACGGAACG

Variants of: B1
Test: yeast fitness relative to wild type (ratio to wild type); higher = fitter; tRNA-Arg(CCU), competitive growth, 37 C, YPD
Method in brief: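 Genotype frequency changes were the basis for Darwinian fitness relative to wild type. The frequencies came from 100-nucleotide paired-end sequencing of gene amplicons from the start population and each end population of pooled yeast strains with tRNA-Arg(CCU) gene variants at the native locus. Competition ran in YPD at 37°C for 24 hours in six replicates, genotypes needed ≥ 100 starting reads, and estimates < 0.5 were set to 0.5.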

Variant | yeast fitness
GUUCCGUUAGCGUAAUGGUAACGCGGCUCCCUCCUAAGGAGAAGACUGCGGGUUCGAGUACCGUACGGAACG [G9A U26G C60A] | 0.539
GUUCCGUUAGCGUAAUGGAAACGCGACUCCCUCUUAAGGAGAAGACUGCGGGUUCGAGUCCCGUACGGAACG [G9A U19A U26A C34U] | ≤ 0.5
GUUCCGUUAGCGUAAUGGUAACGCGACUCCCUCCUAAGGAGAAGACUGCGGGUUCAAGUCCCGUACAGAACG [G9A U26A G56A G67A] | ≤ 0.5
GUUCCGUUAGCGUAAUGGUAACGCGUCUCCCUCCAAUGGAGAAGAUUGCGGGUUCGAGUCCCGUCCGGAACG [G9A U35A A37U C46U A65C] | 0.633
GUUCCGUUAGCGUAAAGGUAACGCCUCUCCCUCCUAAGGAGAAGAGUGCGGGUUCGAGUCCCGUACGGAACG [G9A U16A G25C C46G] | 0.588
GUUCCGUUAGCGUAACGGUAACGCGUCUCGCUCGUAAGGGGAAGACUGCGGGUUCGAGUCGCGUACGGGACG [G9A U16C C30G C34G A40G C61G A69G] | ≤ 0.5
GUUCCGUUAGCGGAAUGGUAACGCGUCUCCCUCCUGAGGAGAAGACUGCGGGUUCGAGACCCGUACGGAACG [G9A U13G A36G U59A] | 0.68
GUUCCGUUAGCGUAACGGUAACGCGUCUCCCUCCUAAGGAAAAGACUGCGGGUUCGAAUCCCGUACGGAACG [G9A U16C G41A G58A] | ≤ 0.5
GUUCCGUUAGCGUAAUGGUAACGCGGCUCCCUCCUAAGGAGAAGACUGCGGGUUCGAGUCCCGUACGGGCCG [G9A U26G A69G A70C] | ≤ 0.5
GUUCCGUUAGCGUAAUGGUAACGCGGCUCCCUCCUAAGGAGAAGACUGCGGGUUCGUGUCCCGUACGGAACG [G9A U26G A57U] | 0.631
GUUCCGUUAGCGUAAUGGUAACGCGCCUCCCUCCUAAGGAGAAGACUGUGGGUUCGAGUCCCGUACGGAACG [G9A U26C C49U] | 0.685
GUUCCGUUAGCGUAAUGGCAACGCGUCUCCCUCCUAAGGAGAUGACUGCGGGUUCGAGUCCCGUACGGAACG [G9A U19C A43U] | 0.713
GUUCCGUUAGCGUAAUGGUAACGCGUCCCCCUCCUAAGGAGAAAACUGCGGGUUCGAGUCCCGUACGCAACG [G9A U28C G44A G68C] | ≤ 0.5
GUUCCGUUAGCGCAAUGGUAUCGCGUCUCCCUCCUGAGGCGAAGACUGCGGGUUCGAGUCCCGUACGGUACG [G9A U13C A21U A36G A40C A69U] | ≤ 0.5
GUUCCGUUAGCGUAACGGUAACGCGUCUCCCUCCUAAGGAGAAGACUGCGGGUUCGAGUCCCGUACGGAACG [G9A U16C] | 1.05
GUUCCGUUAGCGUAAAGGUAACGCGUCUCCCUCCUAAGGAGAAGACUGCGGGUUCGAGUCCCGUACGGAACG [G9A U16A] | 1.08
GUUCCGUUAGCGUAAUGGGAACGCGUCUCCCUCCUACGGAGAUGAGUGCGGGUUCGAGUCCCGUACGGAACG [G9A U19G A37C A43U C46G] | 0.581
GUUCCGUUAGCGCAAUGGUAACGCGUGUCCCUCCUAAGGAGAAGACUGCGGGAUCGAGUACCGUGCGGAACG [G9A U13C C27G U53A C60A A65G] | ≤ 0.5
GUUCCGUUAGCGUAAUGGUAACGCGUCCCCCUCCUAUGGAGAAGACAGCGGGUUCGAGUCUCGUACGGAACG [G9A U28C A37U U47A C61U] | 0.871

Variant | yeast fitness
GUUCCGUUAGCGAAAUGGUAACGCGUCUCCCUCCUAAGGAGAAGACUGCGGGUUCGAGUCCCGUACGGUACG [G9A U13A A69U] | 0.811
GUUCCGUUAGCGAAAUGGUAACGCGUCUCCCUCCUAAGGAGAAGACUGCGGGUUCGAGUCCCGUACGGCACG [G9A U13A A69C] | 0.809
GUUCCGUUAGCGUAACGGUCACGCGUCUCCCUCCUAAGGGGAAGACUGCGGGUUUGAGUCCCGUACGGAACG [G9A U16C A20C A40G C55U] | ≤ 0.5
GUUCCGUUAGCGUAAGGGUAACGCGUCUCCCUCCUAAGGAGCAGACUGCGGGUUCGAGUCCCGUACGGAACG [G9A U16G A42C] | 0.955
GUUCCGUUAGCGUAACGGUAACGCGUCUGCAUGCUAAGGAAAGGACUGCGGGUUCGAGUCCCGUACGGAACG [G9A U16C C29G C31A C33G G41A A43G] | ≤ 0.5
GUUCCGUUAGCGUAAUGGUAACGCGUCCCCCUCCUAAGGAGAAAACUGCGCGUUCGACUCCCGUACGGAACG [G9A U28C G44A G51C G58C] | 0.51
GUUCCGUUAGCGUAAUGGUAACGCGUCUCCCGCCUAAGGAGAAGACUGCGGGUUCGAGUCCCGUACGGAACG [G9A U32G] | 0.616
GUUCCGUUAGCGUAAUGGUAACGCGUCGCCCUCCUAAGGCGGAGACUGCGGGUUCGAGUCCCGUACGGAACG [G9A U28G A40C A42G] | 0.76
GUUCCGUUAGCGUAAUGGUAACGCGUCACCCUCCUAAGGAGAAGGCUGCGGGUUCGAGUCCCGUACGGAACG [G9A U28A A45G] | 0.645
GUUCCGUUAGCGUAAUGGUAACGCGCCUCCCUCCUUAGAAGAAGACUGCGGGUUCGAGUCCCGUACGGAACG [G9A U26C A36U G39A] | ≤ 0.5
GUUCCGUUAGCGGAAUGGUAACGCGUCUCCCUCCUGAGGAGAAGACUGCGGGUUCGAGUCCCGUACGGAACG [G9A U13G A36G] | 0.574
GUUCCGUUAGCGUAAUGGUAACGCGUCUCCCCGCUAGGGAGAAGACUGCGGAUUUGAGUCCCGUUCGGAACG [G9A U32C C33G A37G G52A C55U A65U] | 0.583
GUUCCGUUAGCGUAAUGGGAACGCGUCUCCGUCCUAAGGAGAAGACUGCGGGUUCGAGUCCCGUACGGAACG [G9A U19G C31G] | ≤ 0.5
GUUCCGUUAGCGUAAUGGCAACGCGUCUCCCUCCUAAGGAGAAGACUGCGGGUUCGAGUCCCGUAUGGAACG [G9A U19C C66U] | 0.742
GUUCCGUUAGCGUAAUGGUAACGCGUCCCCCUCCUAAGGAGAAGACUGCGGGUUCGAGUCCCGUACGGAACG [G9A U28C] | 0.855
GUUCCGUUAGCGUAAUGGUAACGCGACUCCCUCCUAAGGAGAUGACUGCGGGUUCGAGUCCCGUUCGGAACG [G9A U26A A43U A65U] | 0.562
GUUCCGUUAGCGUAAAGGUAACGCGUCUCCCUCCUAAGGAGCAGACUGCGGGCUCGAGUCCCGUCCGGAACG [G9A U16A A42C U53C A65C] | ≤ 0.5
GUUCCGUUAGCGUAAUGGUAACGCGUCCCCCUCCUAAAGAGAAAACUGCGCGUUCGACUCCCGUACGGAACG [G9A U28C G38A G44A G51C G58C] | ≤ 0.5
GUUCCGUUAGCGUAACGGUGACGCGUCUCCCUCCUAAGGAGGAGACUGCGGGUUCGAGUCCCGUACGGAACG [G9A U16C A20G A42G] | ≤ 0.5

Source: the RNAGym collection of RNA variant scans (doi:10.1126/science.aae0568)
